Assay results as given in ChEMBL document CHEMBL4177655, “Synthesis and biological evaluation of Santacruzamate-A based analogues” (Bioorg Med Chem, 2017).
The source made the active and inactive calls. The rule behind the calls is not given here.

What was measured:
HCT-116 [1] = assay: Antiproliferative activity against human HCT116 cells after 48 hrs by MTT assay; format: functional, cell-based; details: HCT-116, 48 h
HCT-116 [2] = assay: Antiproliferative activity against human HCT116 cells after 72 hrs by MTT assay; format: functional, cell-based; details: HCT-116, 72 h
HCT-116 [3] = assay: Antiproliferative activity against human HCT116 cells after 24 hrs by MTT assay; format: functional, cell-based; details: HCT-116, 24 h
[4] = target: T1, Histone deacetylase (Homo sapiens) (UniProt Q13547+O15379+Q9UBN7+Q92769+Q9UQL6+Q8WUI4+Q9BY41+Q96DB2+P56524+Q9UKV0+Q969S8); assay: Inhibition of HDAC in human HCT116 cells assessed as reduction in acetyl-histone-H3 levels at 10 uM after 24 hrs by Western blot analysis relative to control; format: cell-based
Outline: (§1)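 HCT116 cells were treated 24 h at 10 µM, with DMSO vehicle as control. Total lysates (protein by Bradford against a BSA standard, ~30 µg loaded) were run on 15% SDS-PAGE under reducing conditions and transferred to nitrocellulose. Membranes were blocked in 5% milk, then probed with anti-acetyl-histone H3 or H4, with GAPDH as loading control. Detection by HRP secondary and ECL. Three experiments.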

[5] = target: T1, Histone deacetylase (Homo sapiens); assay: Inhibition of HDAC in human HCT116 cells assessed as reduction in acetyl-histone-H4 levels at 10 uM after 24 hrs by Western blot analysis relative to control; format: cell-based; outline: as §1
[6] = target: Histone deacetylase 1 (Homo sapiens) (UniProt Q13547); assay: Inhibition of full-length recombinant HDAC1 (unknown origin) expressed in baculovirus infected Sf9 insect cells measured every 5 mins by fluorescence assay
[7] = target: Histone deacetylase 1 (Homo sapiens) (UniProt Q13547); assay: Inhibition of full-length recombinant HDAC1 (unknown origin) expressed in baculovirus infected Sf9 insect cells preincubated for 16 hrs measured every 5 mins by fluorescence assay
[8] = target: T2, Protein deacetylase HDAC6 (Homo sapiens) (UniProt Q9UBN7); assay: Inhibition of full-length recombinant HDAC6 (unknown origin) expressed in baculovirus infected Sf9 insect cells measured every 5 mins by fluorescence assay
T2 sequence (whole entry): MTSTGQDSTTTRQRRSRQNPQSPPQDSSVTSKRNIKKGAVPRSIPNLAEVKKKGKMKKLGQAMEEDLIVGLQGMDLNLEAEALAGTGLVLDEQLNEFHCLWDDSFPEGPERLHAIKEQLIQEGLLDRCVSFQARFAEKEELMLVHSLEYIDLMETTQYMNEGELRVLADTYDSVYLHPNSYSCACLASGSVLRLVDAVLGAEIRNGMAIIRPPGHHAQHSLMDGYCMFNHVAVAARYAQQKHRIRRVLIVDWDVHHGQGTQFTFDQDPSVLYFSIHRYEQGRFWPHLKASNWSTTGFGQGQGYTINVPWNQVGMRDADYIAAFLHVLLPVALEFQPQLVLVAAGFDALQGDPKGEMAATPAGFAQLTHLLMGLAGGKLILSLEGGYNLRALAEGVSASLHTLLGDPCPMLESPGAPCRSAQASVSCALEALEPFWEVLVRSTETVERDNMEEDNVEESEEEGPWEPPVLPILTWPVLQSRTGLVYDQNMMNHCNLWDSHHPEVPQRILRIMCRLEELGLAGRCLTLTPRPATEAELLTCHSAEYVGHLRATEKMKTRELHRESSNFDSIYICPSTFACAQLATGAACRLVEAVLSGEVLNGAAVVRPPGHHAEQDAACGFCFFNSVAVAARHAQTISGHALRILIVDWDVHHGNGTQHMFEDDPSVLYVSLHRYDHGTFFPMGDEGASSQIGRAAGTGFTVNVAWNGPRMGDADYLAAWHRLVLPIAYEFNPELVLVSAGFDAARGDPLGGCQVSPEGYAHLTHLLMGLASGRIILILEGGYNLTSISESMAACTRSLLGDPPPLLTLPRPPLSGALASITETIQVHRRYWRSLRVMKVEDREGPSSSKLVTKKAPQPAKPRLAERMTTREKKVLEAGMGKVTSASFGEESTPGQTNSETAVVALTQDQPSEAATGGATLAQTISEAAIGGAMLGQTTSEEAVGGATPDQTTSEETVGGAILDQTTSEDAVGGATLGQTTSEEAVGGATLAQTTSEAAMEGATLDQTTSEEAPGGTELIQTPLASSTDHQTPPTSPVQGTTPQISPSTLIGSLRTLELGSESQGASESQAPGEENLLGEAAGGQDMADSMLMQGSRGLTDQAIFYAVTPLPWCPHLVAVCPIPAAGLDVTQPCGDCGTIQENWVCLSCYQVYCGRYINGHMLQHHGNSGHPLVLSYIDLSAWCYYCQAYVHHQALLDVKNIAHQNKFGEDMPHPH

[9] = target: Histone deacetylase 2 (Homo sapiens) (UniProt Q92769); assay: Inhibition of full-length human recombinant HDAC2 expressed in baculovirus infected Sf9 insect cells preincubated for 16 hrs measured every 5 mins by fluorescence assay
[10] = target: T3, Histone deacetylase 3/Nuclear receptor corepressor 2 (HDAC3/NCoR2) (Homo sapiens) (UniProt O15379+Q9Y618); assay: Inhibition of human full length C-terminal His-tagged HDAC3/N-terminal GST-tagged human NCOR2 (395 to 489 residues) co-expressed in baculovirus infected Sf9 insect cells measured every 5 mins by fluorescence assay
[11] = target: T3, Histone deacetylase 3/Nuclear receptor corepressor 2 (HDAC3/NCoR2) (Homo sapiens); assay: Inhibition of human full length C-terminal His-tagged HDAC3/N-terminal GST-tagged human NCOR2 (395 to 489 residues) co-expressed in baculovirus infected Sf9 insect cells preincubated for 16 hrs measured every 5 mins by fluorescence assay
[12] = target: T4, Histone deacetylase 8 (Homo sapiens) (UniProt Q9BY41); assay: Inhibition of human full-length recombinant C-termianl His-tagged HDAC8 expressed in baculovirus infected Sf9 insect cells measured every 5 mins by fluorescence assay
T4 sequence (whole entry): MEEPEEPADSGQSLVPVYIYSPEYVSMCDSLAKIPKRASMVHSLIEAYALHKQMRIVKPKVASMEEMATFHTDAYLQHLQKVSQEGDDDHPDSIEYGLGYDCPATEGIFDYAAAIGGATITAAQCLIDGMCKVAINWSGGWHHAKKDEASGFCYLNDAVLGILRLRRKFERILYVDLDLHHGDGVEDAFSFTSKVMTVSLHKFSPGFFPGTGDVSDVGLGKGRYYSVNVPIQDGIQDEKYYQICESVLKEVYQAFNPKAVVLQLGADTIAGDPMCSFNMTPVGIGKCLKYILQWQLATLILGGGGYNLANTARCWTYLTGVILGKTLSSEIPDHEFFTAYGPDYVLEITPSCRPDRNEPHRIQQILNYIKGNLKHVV

Histone deacetylase 1 (Homo sapiens), sequence (Q13547 whole entry): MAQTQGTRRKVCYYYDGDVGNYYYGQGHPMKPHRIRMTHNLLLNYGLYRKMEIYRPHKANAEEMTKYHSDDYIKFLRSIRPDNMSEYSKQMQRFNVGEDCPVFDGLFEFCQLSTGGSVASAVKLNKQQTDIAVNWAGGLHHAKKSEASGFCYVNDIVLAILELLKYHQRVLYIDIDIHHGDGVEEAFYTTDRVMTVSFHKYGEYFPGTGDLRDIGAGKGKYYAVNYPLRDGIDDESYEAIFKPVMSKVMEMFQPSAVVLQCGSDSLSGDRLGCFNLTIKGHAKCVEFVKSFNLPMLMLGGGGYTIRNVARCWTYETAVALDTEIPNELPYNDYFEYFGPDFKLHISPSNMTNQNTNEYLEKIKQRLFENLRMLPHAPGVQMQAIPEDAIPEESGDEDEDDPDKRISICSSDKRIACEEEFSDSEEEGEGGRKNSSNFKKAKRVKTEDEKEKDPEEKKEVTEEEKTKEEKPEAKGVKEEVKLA
Histone deacetylase 2 (Homo sapiens), sequence (Q92769 whole entry, the tested form may be a part): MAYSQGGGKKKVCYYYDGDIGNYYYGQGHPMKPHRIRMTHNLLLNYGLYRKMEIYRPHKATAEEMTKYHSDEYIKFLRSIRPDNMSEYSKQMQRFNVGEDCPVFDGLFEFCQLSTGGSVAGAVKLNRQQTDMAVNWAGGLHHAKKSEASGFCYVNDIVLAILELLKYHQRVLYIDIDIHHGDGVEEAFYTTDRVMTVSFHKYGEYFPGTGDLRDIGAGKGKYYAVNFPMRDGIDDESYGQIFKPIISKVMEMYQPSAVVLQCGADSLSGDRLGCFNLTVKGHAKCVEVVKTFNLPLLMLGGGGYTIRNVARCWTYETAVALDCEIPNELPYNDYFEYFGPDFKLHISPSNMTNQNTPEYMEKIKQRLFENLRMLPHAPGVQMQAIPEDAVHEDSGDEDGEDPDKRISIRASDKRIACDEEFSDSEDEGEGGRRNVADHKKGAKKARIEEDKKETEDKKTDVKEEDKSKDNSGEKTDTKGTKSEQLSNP

Structure (SMILES)	IC50 (HCT-116 [1]) [µM]	IC50 (HCT-116 [2]) [µM]	IC50 (HCT-116 [3]) [µM]	other results
O=C(CCCNC(=O)C(=O)O)NCCc1cccc(O)c1	> 50	–	> 50	–
O=C(CCCNC(=O)C(=O)O)Nc1ccccc1	> 50	–	0.814	inhibition [4]: inactive; inhibition [5]: inactive
O=C(CCCNC(=O)C(=O)O)NCCc1c[nH]c2ccccc12	–	–	< 50	–
O=C(CCCNC(=O)C(=O)O)NCCCc1ccccc1	–	–	> 50	–
CCOC(=O)NCCCC(=O)NCc1ccccc1	–	0.615	> 50	–
O=C(CCCNC(=O)C(=O)O)NCCc1ccccc1	> 50	–	> 50	–

More lines, main results first:

IC50 (HCT-116 [1]) [µM]	IC50 (HCT-116 [2]) [µM]	IC50 (HCT-116 [3]) [µM]	Structure (SMILES)	other results
0.825	5 to 10	> 50	CCOC(=O)NCCCC(=O)NCCc1cccc(F)c1	–
–	–	> 50	O=C(CCCNC(=O)C(=O)O)NCCc1cccc(F)c1	–
0.476	1 to 5	> 50	CCOC(=O)NCCCC(=O)NCCc1cccc(O)c1	inhibition [6]: inactive; inhibition [7]: inactive; inhibition [4]: inactive; inhibition [8]: inactive; inhibition [9]: inactive; inhibition [5]: inactive; inhibition [10]: inactive; inhibition [11]: inactive; inhibition [12]: inactive
> 50	> 50	> 50	CCOC(=O)NCCCC(=O)NCCc1ccccc1	inhibition [6]: inactive; inhibition [7]: inactive; inhibition [8]: inactive; inhibition [9]: inactive; inhibition [10]: inactive; inhibition [11]: inactive; inhibition [12]: inactive
> 50	> 50	> 50	CCOC(=O)NCCCC(=O)NCCCc1ccccc1	–
